For one series, the target named is Histone deacetylase 1 (Homo sapiens, UniProt Q13547). As to the kind of experiment: Inhibition of HDAC1 purified from HEK293 cells by Western blot. Type of series: cell-free.
Series [1] can be described thus: Inhibition of histidine-tagged HDAC4 wild type catalytic domain purified from Escherichia coli after 10 mins. In a few lines:
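His-tagged HDAC4 catalytic domain (653-1084) expressed in E. coli. Trifluoroacetamide substrate then added for 1 h at 37 °C. Stopped with developer/TSA; fluorescence read at ex 360/em 460. IC50 values are means of >2 experiments.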

The next series deals with Histone deacetylase 3 (Homo sapiens, UniProt O15379). As to the kind of experiment: Inhibition of HDAC3 purified from HEK293 cells by Western blot. The class given is cell-free.
Sequence of Histone deacetylase 3 (O15379 whole entry): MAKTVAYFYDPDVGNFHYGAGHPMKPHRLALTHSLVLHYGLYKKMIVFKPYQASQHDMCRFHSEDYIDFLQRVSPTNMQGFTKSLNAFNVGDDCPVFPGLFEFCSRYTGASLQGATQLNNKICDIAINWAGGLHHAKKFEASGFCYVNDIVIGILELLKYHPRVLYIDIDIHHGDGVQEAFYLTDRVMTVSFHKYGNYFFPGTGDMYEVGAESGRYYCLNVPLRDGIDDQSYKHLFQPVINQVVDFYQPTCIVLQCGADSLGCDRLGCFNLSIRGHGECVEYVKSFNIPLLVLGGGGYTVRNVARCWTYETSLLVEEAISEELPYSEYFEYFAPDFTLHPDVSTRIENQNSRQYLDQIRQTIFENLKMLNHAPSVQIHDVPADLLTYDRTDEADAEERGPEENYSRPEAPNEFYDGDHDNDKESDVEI
Series [2] concerns the target T1, Protein deacetylase HDAC6 (Homo sapiens, UniProt Q9UBN7).
T1 sequence (Q9UBN7 whole entry): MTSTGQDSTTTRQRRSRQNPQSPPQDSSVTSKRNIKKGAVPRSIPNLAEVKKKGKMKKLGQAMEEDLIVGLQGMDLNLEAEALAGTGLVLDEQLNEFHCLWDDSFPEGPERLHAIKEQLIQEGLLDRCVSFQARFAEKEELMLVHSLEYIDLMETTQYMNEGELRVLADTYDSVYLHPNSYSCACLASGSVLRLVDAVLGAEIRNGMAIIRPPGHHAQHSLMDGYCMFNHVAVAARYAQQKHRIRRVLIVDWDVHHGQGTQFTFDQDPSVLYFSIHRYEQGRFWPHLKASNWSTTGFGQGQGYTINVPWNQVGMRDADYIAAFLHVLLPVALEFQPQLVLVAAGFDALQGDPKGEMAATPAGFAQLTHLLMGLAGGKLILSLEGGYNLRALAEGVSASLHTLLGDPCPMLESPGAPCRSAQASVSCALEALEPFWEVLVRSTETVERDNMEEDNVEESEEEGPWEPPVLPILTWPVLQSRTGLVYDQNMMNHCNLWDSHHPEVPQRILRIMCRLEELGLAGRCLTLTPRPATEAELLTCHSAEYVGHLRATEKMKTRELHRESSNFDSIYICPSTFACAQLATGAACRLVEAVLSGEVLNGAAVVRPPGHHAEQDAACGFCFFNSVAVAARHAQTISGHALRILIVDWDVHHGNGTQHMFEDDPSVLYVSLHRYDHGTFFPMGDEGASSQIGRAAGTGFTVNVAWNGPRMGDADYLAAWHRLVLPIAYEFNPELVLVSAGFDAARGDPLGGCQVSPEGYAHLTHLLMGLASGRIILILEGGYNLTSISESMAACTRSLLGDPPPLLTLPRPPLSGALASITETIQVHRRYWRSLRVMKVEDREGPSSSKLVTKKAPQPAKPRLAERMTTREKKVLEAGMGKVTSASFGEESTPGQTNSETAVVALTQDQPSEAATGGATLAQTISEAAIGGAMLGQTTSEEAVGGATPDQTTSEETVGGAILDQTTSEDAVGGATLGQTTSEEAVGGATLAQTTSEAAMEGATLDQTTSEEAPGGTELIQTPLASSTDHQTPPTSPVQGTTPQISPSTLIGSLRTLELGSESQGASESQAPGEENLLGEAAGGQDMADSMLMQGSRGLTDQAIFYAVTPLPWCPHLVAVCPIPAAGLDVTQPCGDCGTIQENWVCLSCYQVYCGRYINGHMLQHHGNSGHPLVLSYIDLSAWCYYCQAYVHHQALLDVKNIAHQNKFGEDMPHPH
As to the kind of experiment: Inhibition of HDAC6 purified from HEK293 cells by Western blot. The class given is cell-free.

In series [3] the target is T2, Histone deacetylase (Homo sapiens) (UniProt Q13547+O15379+Q9UBN7+Q92769+Q9UQL6+Q8WUI4+Q9BY41+Q96DB2+P56524+Q9UKV0+Q969S8). As to the kind of experiment: Inhibition of HDAC in human HCT116 cells assessed as alpha-tubulin deacetylation up to 10 uM after 24 hrs. The class given is cell-based. Conditions: HCT-116. The procedure, abridged:
(§1)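 HCT116 cells treated 24 h. Alpha-tubulin acetylation measured, with the signal from 10 µM SAHA taken as 100% activation. Values are means of >2 experiments.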

The nature of series [4]: Stability in human HCT116 cells S9 fraction by LCMS/MS in presence of NADPH. Type of series: ADME, subcellular. The procedure, abridged: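 S9 at 1 mg/ml with 1 mM NADPH plus a regenerating system, 37 °C with low shaking. Stopped with 1N HCl, centrifuged, supernatant diluted with acetonitrile containing internal standard, analysed by LCMS/MS.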
The target of series [5] is Histone deacetylase. As to the kind of experiment: Inhibition of HDAC in human HCT116 cells assessed as alpha-tubulin deacetylation. Type of series: cell-based. The note with it: hct-116. In a few lines: as §1
Series [6] addresses T3, Cytochrome P450 2C9 (Homo sapiens, UniProt P11712). As to the kind of experiment: Inhibition of CYP2C9 in human liver microsomes. Type of series: ADME, Microsome. In a few lines: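 Human liver microsomes. Read-out is tritium released as tritiated water on CYP2C9-mediated 4'-hydroxylation of diclofenac tritiated at the 4' position. IC50 values are means of >2 experiments.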

In series [7] the target is T3, Cytochrome P450 2C9. As to the kind of experiment: Inhibition of CYP2C9 in human hepatocytes in presence of 10% fetal bovine serum. The class given is ADME, cell-based, Hepatocyte. The procedure, abridged:
(§2)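 Human hepatocytes. Read-out is CYP2C9-mediated 4'-hydroxylation of 4'-tritiated diclofenac, measured as tritiated water. Run without serum and with 10% FBS added. IC50 values are means of >2 experiments.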

The target in series [8] is T2, Histone deacetylase (Homo sapiens). Conditions: HCT-116, 25 uM.
A further series deals with Hepatocyte. As to the kind of experiment: Toxicity in human hepatocytes by MTS assay. The class given is cell-based.
Series [9] has as its target T3, Cytochrome P450 2C9. As to the kind of experiment: Inhibition of CYP2C9 in human hepatocytes. Type of series: ADME, cell-based, Hepatocyte. In a few lines:
as §2

Series [10] is described as follows: Stability in human HCT116 cells by LCMS/MS in presence of 10% fetal bovine serum. Type of series: ADME, cell-based, HCT-116. In a few lines: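 Compounds at 1 and 5 µM incubated with HCT116 cells in medium with 10% FBS for up to 24 h. Aliquots taken over time and analysed by LCMS/MS. A cell-free medium control was run. Half-life was derived.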
In series [11] the target is T2, Histone deacetylase (Homo sapiens). As to the kind of experiment: Inhibition of HDAC in human HCT116 cells assessed as alpha-tubulin deacetylation at 50 uM after 24 hrs relative to 10 uM SAHA. The class given is cell-based. The note with it: HCT-116. The procedure, abridged: as §1
For series [12] the target is unchanged. Conditions: HCT-116, 50 uM.
Series [13] has as its target Histone deacetylase. As to the kind of experiment: Inhibition of HDAC in human HCT116 cells assessed as histone H3 deacetylation. The note with it: hct-116. Type of series: cell-based.
In series [14] the target is T2, Histone deacetylase (Homo sapiens). As to the kind of experiment: Inhibition of HDAC in human HCT116 cells assessed as histone H3 deacetylation up to 10 uM. Conditions: HCT-116. Type of series: cell-based.
Series [15] is described as follows: Toxicity in human […] by MTS assay.

Calls of active or inactive are those of the source. No cut-off for these calls is given here.

Sequence of Histone deacetylase 1 (Q13547 whole entry, the tested form may be a part): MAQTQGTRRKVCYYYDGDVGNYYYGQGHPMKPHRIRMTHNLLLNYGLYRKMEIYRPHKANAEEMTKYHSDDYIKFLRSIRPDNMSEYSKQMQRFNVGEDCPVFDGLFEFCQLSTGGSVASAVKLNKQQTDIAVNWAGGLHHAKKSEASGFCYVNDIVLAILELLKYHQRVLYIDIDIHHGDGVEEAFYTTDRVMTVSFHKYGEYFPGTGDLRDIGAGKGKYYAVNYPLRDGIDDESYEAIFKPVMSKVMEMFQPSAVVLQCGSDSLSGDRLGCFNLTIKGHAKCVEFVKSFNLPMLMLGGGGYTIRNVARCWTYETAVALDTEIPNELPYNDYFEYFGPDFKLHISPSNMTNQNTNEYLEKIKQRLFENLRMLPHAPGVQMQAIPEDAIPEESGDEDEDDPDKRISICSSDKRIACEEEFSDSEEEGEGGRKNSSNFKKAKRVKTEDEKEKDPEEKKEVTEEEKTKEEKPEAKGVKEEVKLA
T3 sequence (P11712 whole entry): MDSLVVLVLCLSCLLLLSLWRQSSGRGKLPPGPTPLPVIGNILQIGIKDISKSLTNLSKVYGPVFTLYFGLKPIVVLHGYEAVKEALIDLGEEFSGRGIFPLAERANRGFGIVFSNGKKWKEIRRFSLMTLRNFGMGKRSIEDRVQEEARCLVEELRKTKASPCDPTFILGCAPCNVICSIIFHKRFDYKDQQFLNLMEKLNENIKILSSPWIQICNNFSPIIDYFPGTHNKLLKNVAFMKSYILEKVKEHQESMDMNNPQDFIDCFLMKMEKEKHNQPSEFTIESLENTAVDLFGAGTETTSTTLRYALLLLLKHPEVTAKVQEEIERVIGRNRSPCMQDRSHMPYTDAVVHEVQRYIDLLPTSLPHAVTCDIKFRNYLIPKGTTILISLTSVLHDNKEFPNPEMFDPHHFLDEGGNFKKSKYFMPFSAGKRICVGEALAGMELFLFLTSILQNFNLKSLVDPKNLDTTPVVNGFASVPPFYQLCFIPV

Consider `O=C(c1ccc(C(=O)C(F)(F)F)s1)N1CCc2ccccc21`, for which the IC50 against Histone deacetylase 1 amounted to 1.3 µM; in [1], 0.15 µM; against Histone deacetylase 3, 1.4 µM; in series [2], 0.13 µM.

For the molecule `O=C(NCc1ccccc1Cl)c1ccc(C(=O)C(F)(F)F)s1`, in [3], the result was inactive. Also, the IC50 on Histone deacetylase 1 was 0.55 µM; in series [1], 0.1 µM; in [2], 0.19 µM. In [4], the half-life turned out to be 0.25 h.

`Cc1noc(-c2ccc(C(=O)C(F)(F)F)s2)n1` returned an IC50 in [1] of 0.075 µM. Also, the half-life in series [4] was > 2 h. The EC50 on Histone deacetylase [5] worked out at 6.5 µM.

As to `CN(Cc1ccccc1)C(=O)c1ccc(C(=O)C(F)(F)F)s1`, the concentration for half-maximal inhibition (IC50) against Histone deacetylase 1 worked out at 0.89 µM; in [1] it was 0.51 µM; against Histone deacetylase 3 it was 0.56 µM.

As to `CC(NC(=O)c1ccc(C(=O)C(F)(F)F)s1)c1cccc2ccccc12` (stereo not drawn), the IC50 on Histone deacetylase 1 was determined as 0.83 µM; in series [1] it was 0.17 µM; on Cytochrome P450 2C9 [6], 1.4 µM; on Cytochrome P450 2C9 [7], 17 µM; on Histone deacetylase 3, 0.84 µM; in series [2], 0.36 µM. On Cytochrome P450 2C9 [9], this molecule displayed an IC50 of 11 µM. For the same molecule, the inhibition in series [8] came out at 50%. For the same molecule, the Activity result with Hepatocyte is listed as “Non-toxic”. Besides, in series [10], the half-life is 3 h.

With `O=C(c1ccc(C(=O)C(F)(F)F)[nH]1)N1CCc2ccccc21`, the half-life in series [4] was 0.25 h. The same molecule registered an IC50 in series [2] of 0.58 µM.

Turning to `O=C(NCC1CCCCC1)c1ccc(C(=O)C(F)(F)F)cn1`, the half-life in series [4] was > 2 h. Further, the IC50 in [2] worked out at 3.32 µM.

Turning to `O=C(c1ccc(C(=O)C(F)(F)F)s1)N1CCn2c(-c3ccccc3)cnc2C1`, the figures for the half-maximal inhibitory concentration (IC50) (on Histone deacetylase 1; in series [1]; on Histone deacetylase 3) were 4.7 µM, 0.3 µM and > 5 µM, respectively.

In the case of `COc1cccc(N2CCN(C(=O)c3ccc(C(=O)C(F)(F)F)s3)CC2)c1`, the concentration for half-maximal inhibition (IC50) came out at 0.48 µM in [1]; 5 µM against Cytochrome P450 2C9 [6]; 8 µM at Cytochrome P450 2C9 [7]; 0.17 µM in series [2]; 8 µM against Cytochrome P450 2C9 [9]. Also, the inhibition in [11] amounted to 50%. For the same molecule, the Activity entry in the series on Hepatocyte is “Non-toxic”.

Regarding `C[C@H](NC(=O)c1ccc(C(=O)C(F)(F)F)s1)c1ccccc1`, the IC50 against Histone deacetylase 1 is 5 µM; in [1], 0.17 µM; in [2] it was 0.15 µM.

Molecule `CN(Cc1ccc2nccnc2c1)C(=O)c1ccc(C(=O)C(F)(F)F)s1` displayed an IC50 in series [1] of 0.1 µM. The inhibition in series [12] was 40%. In addition, the half-life in series [4] was 0.333 h; in [10], 3.5 h. In addition, the EC50 at Histone deacetylase [5] was 12 µM.

For the molecule `O=C(c1ncc(C(=O)C(F)(F)F)s1)N1CCc2ccccc21`, the outcome in series [3] was inactive. For the same molecule, the half-inhibitory concentration (IC50) against Histone deacetylase 1 came to 1.6 µM; in series [1], 0.013 µM; in series [2], 0.41 µM. Also, the half-life in series [4] turned out to be 0.333 h.

As to `CC(NC(=O)c1ccc(C(=O)C(F)(F)F)s1)c1ccncc1` (stereo not drawn), the IC50 on Histone deacetylase 1 was 1.6 µM; in series [1], 0.09 µM; on Cytochrome P450 2C9 [6], 13 µM; at Cytochrome P450 2C9 [7], 3 µM; at Histone deacetylase 3, 1.5 µM; in series [2], 0.26 µM. This molecule showed a 50% inhibitory concentration (IC50) at Cytochrome P450 2C9 [9] of 10 µM. Also, the figures for the half-maximal effective concentration (EC50) on Histone deacetylase [13] and at Histone deacetylase [5] were > 35 µM and 10 µM, respectively. Besides, the Activity entry with Hepatocyte is given as “Non-toxic”. Besides, the half-life in series [10] is 5 h.

Take `O=C(c1ccc(C(=O)C(F)(F)F)s1)N1CCC(c2nnc(-c3ccccc3)o2)CC1`: the IC50 at Histone deacetylase 1 came to 1.3 µM; in [1] it was 0.07 µM; on Cytochrome P450 2C9 [6], 8 µM; at Cytochrome P450 2C9 [7] it was 5 µM; at Histone deacetylase 3, 2.8 µM; in [2], 0.16 µM. Besides, the concentration for half-maximal inhibition (IC50) against Cytochrome P450 2C9 [9] stood at 8 µM. For the same molecule, the Activity entry in the series on Hepatocyte is listed as “Non-toxic”. The half-life in series [10] was 2 h.

As for `COc1ccc(Cl)cc1N1CCN(C(=O)c2ccc(C(=O)C(F)(F)F)s2)CC1`, the outcome in [3] and in series [14] was inactive. Also, the IC50 against Histone deacetylase 1 is 4.4 µM; in [1], 0.53 µM; at Cytochrome P450 2C9 [6] it was 1.8 µM; against Histone deacetylase 3, > 10 µM; in series [2] it was 0.175 µM; against Cytochrome P450 2C9 [9] it was 1.8 µM. In addition, the Activity result (in series [15]; in the series on Hepatocyte) was “Non-toxic” in each case. Also, the half-life in [10] was 2 h.

The values above are taken from ChEMBL document CHEMBL1152285 (Bioorg Med Chem Lett, 2008).
